# pIC50: −log10 of the molar value. The source made the active and inactive calls. The calls are words filed in the database; no cut-off is given here.
# Assays:
# [1] = target: T1, Polyunsaturated fatty acid 5-lipoxygenase (Rattus norvegicus, UniProt P12527); assay: Evaluated in vitro for its inhibitory activity against 5-lipoxygenase; N=Inactive, <50% inhibition at 10 uM concentration
# T1 sequence (P12527 whole entry): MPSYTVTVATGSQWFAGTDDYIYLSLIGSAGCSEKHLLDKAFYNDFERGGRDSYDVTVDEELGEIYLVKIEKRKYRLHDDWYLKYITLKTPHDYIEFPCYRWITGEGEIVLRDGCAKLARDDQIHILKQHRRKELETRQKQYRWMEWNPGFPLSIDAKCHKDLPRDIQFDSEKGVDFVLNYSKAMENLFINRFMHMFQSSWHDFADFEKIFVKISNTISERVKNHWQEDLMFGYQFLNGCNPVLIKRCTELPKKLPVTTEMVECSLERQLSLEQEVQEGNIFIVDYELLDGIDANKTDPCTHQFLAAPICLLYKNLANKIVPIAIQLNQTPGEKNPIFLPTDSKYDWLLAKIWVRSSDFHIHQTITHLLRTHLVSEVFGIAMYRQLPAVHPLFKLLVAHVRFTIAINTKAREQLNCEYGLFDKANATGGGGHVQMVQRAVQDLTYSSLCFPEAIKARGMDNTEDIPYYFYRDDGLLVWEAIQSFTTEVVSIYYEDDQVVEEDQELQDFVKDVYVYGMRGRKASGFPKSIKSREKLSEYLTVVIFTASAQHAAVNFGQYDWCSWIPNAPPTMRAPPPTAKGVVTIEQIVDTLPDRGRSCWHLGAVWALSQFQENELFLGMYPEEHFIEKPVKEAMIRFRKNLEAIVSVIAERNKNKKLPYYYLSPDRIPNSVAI
# Outline: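 RBL-1 cells grown in MEM + 12% FBS, washed in PBS pH 7.4, resuspended at 2×10^6 cells/mL in PBS with 1.0 mM calcium. Preincubated 10 min at room temperature with compound in DMSO, then stimulated with A23187 (5 μM) 7 min at 37 °C; stopped on ice. Supernatant LTB4 by radioimmunoassay.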
# [2] = target: Cyclooxygenase (Rattus norvegicus) (UniProt P35355+Q63921); assay: Inhibitory activity against Prostaglandin G/H synthase at 10 uM; format: protein assay
# Outline: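 Cyclooxygenase read-out in RBL-1 cells (2×10^6 cells/mL in PBS with 1.0 mM calcium): 10 min room-temperature preincubation with compound in DMSO, A23187 (5 μM) stimulation 7 min at 37 °C, ice stop. Supernatant PGF2α by radioimmunoassay; percent inhibition at a 10 μM screening concentration.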
# [3] = target: T2, Cyclooxygenase (Rattus norvegicus, UniProt P35355+Q63921); assay: Evaluated in vitro for its inhibitory activity against Prostaglandin G/H synthase; format: protein assay
# T2 sequence (P35355 whole entry): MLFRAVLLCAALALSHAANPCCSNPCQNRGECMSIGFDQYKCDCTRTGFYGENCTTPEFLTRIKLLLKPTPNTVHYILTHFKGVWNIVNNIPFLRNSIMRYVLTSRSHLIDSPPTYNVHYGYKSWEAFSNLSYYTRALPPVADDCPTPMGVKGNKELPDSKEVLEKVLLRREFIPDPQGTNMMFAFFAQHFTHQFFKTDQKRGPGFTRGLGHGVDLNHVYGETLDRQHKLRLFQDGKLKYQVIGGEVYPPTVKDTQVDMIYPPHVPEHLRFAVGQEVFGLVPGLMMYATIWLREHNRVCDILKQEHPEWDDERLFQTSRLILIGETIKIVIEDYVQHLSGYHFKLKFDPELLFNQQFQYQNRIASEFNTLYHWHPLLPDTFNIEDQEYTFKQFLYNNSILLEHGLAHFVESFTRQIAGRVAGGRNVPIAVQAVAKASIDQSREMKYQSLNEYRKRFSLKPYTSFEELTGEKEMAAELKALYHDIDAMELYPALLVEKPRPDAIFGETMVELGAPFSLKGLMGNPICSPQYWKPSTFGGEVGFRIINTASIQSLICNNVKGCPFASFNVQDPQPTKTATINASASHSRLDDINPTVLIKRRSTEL
# T2 sequence (Q63921 whole entry): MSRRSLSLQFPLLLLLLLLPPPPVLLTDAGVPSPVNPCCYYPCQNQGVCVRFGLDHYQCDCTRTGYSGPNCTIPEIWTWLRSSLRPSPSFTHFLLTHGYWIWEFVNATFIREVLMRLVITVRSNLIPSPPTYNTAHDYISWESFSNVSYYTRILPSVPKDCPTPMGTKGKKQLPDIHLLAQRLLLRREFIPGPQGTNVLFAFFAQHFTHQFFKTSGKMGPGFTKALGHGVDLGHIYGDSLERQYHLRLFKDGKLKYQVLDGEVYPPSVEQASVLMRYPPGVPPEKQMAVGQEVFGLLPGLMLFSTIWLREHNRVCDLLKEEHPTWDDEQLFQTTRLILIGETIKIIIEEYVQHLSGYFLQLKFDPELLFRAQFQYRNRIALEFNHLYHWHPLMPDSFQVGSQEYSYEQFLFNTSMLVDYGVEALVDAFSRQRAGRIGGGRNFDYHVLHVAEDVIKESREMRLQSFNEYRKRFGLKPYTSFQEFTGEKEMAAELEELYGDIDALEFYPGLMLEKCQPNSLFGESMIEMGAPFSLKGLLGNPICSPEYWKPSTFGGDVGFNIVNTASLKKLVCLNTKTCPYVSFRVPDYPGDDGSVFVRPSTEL
# [4] = species: Rattus norvegicus; assay: Ratio of IC50 against 5-LO to that of CO enzyme.
# Outline: (§1)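 In ionophore-stimulated RBL-1 cells (2×10^6/mL, PBS with 1.0 mM Ca, 10 min compound preincubation at room temperature, 5 μM A23187 for 7 min at 37 °C), supernatant LTB₄ (5-LO) and PGF₂α (CO) were each quantified by RIA over 0.10–10.0 μM. IC50s came from linear regression, and the ratio is the 5-LO IC50 over the CO IC50.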
# [5] = target: T1, Polyunsaturated fatty acid 5-lipoxygenase; assay: Inhibitory activity against 5-Lipoxygenase
# Outline: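 Rat basophilic leukemia RBL-1 cells were grown in suspension in MEM with 12% FBS, washed, and resuspended at 2×10^6 cells/mL in PBS pH 7.4 with 1.0 mM calcium. Compound in DMSO was preincubated 10 min at room temperature, then 5 μM A23187 was added for 7 min at 37 °C. LTB₄ in the supernatant was measured by RIA at 0.10–10.0 μM. IC50 was determined by linear regression.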
# [6] = species: Rattus norvegicus; assay: Ratio of IC50 against 5-LO and COX; outline: as §1
# [7] = tested on: Rattus norvegicus; assay: Compound was evaluated for the antiinflammatory activity by taking the percentage inhibition of edema in the carrageenan foot-pad edema test at the dose of 10 mg/kg; format: functional
# Outline: (§2)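 Male Wistar rats dosed orally (0.5% HPMC/0.2% Tween 80 or Labrafils, 10 mL/kg) 1 h before subplantar injection of 0.10 mL 1% carrageenan into right hind paw under light anesthesia. Paw volume by mercury plethysmography at challenge and 5 h later; percent inhibition ± SEM versus vehicle group. Doses 10.0 and 30.0 mg/kg po, 7-14 rats per dose.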
# [8] = tested on: Rattus norvegicus; assay: Compound was evaluated for the antiinflammatory activity by taking the percentage inhibition of edema in the carrageenan foot-pad edema test at the dose of 30 mg/kg; format: functional; outline: as §2
# [9] = target: T1, Polyunsaturated fatty acid 5-lipoxygenase; assay: Evaluated in vitro for its inhibitory activity against 5-lipoxygenase
# [10] = tested on: Rattus norvegicus; assay: Evaluated for the antiinflammatory activity by measuring the percentage inhibition of edema in the carrageenan foot-pad edema test at the dose of 10 mg/kg; format: functional; outline: as §2
# [11] = tested on: Rattus norvegicus; assay: Evaluated for the antiinflammatory activity by measuring the percentage inhibition of edema in the carrageenan foot-pad edema test at the dose of 30 mg/kg; format: functional; outline: as §2
# [12] = tested on: Rattus norvegicus; assay: Compound was evaluated for the antiinflammatory activity by measuring the dose (po) which inhibited Mycobacterium induced foot-pad edema in rats; N=Inactive, <30% inhibition at 10 mg/kg po; format: functional, organism-based; parameters: dose 10 mg/kg
# [13] = tested on: Rattus norvegicus; assay: Evaluated for the percent rats with ulcers at the dose of 200 mg/kg (number of animals used per group in the experiment are 10 ); format: functional
# Outline: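 Male outbred Wistar rats (100-250 g) fasted 24 h, given compound orally in 0.5% HPMC (2 mL/kg), then denied food and water 6 more h. Killed with CO2; stomachs opened along greater curvature and scored for ulcers. Percent of rats with ulcers per dose; up to 200 mg/kg po, 10 rats per dose.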
# [14] = tested on: Rattus norvegicus; assay: Evaluated for the antiinflammatory activity by measuring the dose (po) which inhibited Mycobacterium induced foot-pad edema in rats; format: functional
# [15] = tested on: Rattus norvegicus; assay: Compound was evaluated for the antiinflammatory activity by measuring the percentage inhibition of edema in the carrageenan foot-pad edema test at the dose of 30 mg/kg; N=Inactive, <25% inhibition; format: functional, organism-based; parameters: dose 30 mg/kg; outline: as §2
# [16] = target: T3, Polyunsaturated fatty acid 5-lipoxygenase (Rattus norvegicus) (UniProt P12527); details: at 10 µM
# T3 sequence (whole entry): T1 sequence (P12527 whole entry)
SMILES,IC50 [1],IC50 [3] [nM],Ratio [4],pIC50 [9],also measured
CNCc1noc(-c2cc(C(C)(C)C)c(O)c(C(C)(C)C)c2)n1,Inactive,,,,inhibition [2]: 78%
CN(C)c1noc(-c2cc(C(C)(C)C)c(O)c(C(C)(C)C)c2)n1,Inactive,,,,inhibition [2]: 88%
CC(C)(C)c1cc(-c2noc(S)n2)cc(C(C)(C)C)c1O,,50,68,,
CCO/C=N/c1noc(-c2cc(C(C)(C)C)c(O)c(C(C)(C)C)c2)n1,,7200,,,pIC50 [5]: 5.82; Ratio [6]: 0.21; inhibition in vivo at 10 mg/kg [7]: 21%; inhibition in vivo at 30 mg/kg [8]: 37.3%
CC(C)(C)c1cc(-c2nc(=S)o[nH]2)cc(C(C)(C)C)c1O,,,,5.47,
CC(C)(C)c1cc(-c2nc(N)no2)cc(C(C)(C)C)c1O,,1900,1.9,5.44,inhibition in vivo at 10 mg/kg [10]: 43.6%; ID40 [12]: inactive; inhibition in vivo at 30 mg/kg [11]: 32.9%
Cc1noc(-c2cc(C(C)(C)C)c(O)c(C(C)(C)C)c2)n1,,460,7.2,5.48,inhibition [15]: inactive
CC(C)(C)c1cc(-c2nc(NC=O)no2)cc(C(C)(C)C)c1O,Inactive,,,,inhibition in vivo at 10 mg/kg [10]: 51.5%; ID40 [12]: inactive; inhibition in vivo at 30 mg/kg [11]: 54.3%
CN(C)Cc1noc(-c2cc(C(C)(C)C)c(O)c(C(C)(C)C)c2)n1.Cl,,450,15,5.17,inhibition in vivo at 10 mg/kg [10]: 34.6%; ID40 [12]: inactive; inhibition in vivo at 30 mg/kg [11]: 50.3%
CC(C)(C)c1cc(-c2noc(N=C(N)N)n2)cc(C(C)(C)C)c1O.CS(=O)(=O)O,,670,2.5,5.77,inhibition in vivo at 10 mg/kg [10]: 51.2%; Activity [13]: 0%; inhibition in vivo at 30 mg/kg [11]: 71%; ID40 [14]: 3.1 mg/kg
CN(C)Cc1nc(-c2cc(C(C)(C)C)c(O)c(C(C)(C)C)c2)no1.Cl,,730,10.5,5.11,
CCOC(=O)c1nc(-c2cc(C(C)(C)C)c(O)c(C(C)(C)C)c2)ns1,,,,,inhibition [16]: 91%
CN(C)C(=N)Nc1nc(-c2cc(C(C)(C)C)c(O)c(C(C)(C)C)c2)ns1,,,,,inhibition [16]: 72%
CC(C)(C)c1cc(-c2nc(CN3CCCC3)no2)cc(C(C)(C)C)c1O,Inactive,,,,
CC(=O)Nc1noc(-c2cc(C(C)(C)C)c(O)c(C(C)(C)C)c2)n1,Inactive,,,,inhibition [15]: inactive
Cc1ccc(S(=O)(=O)c2nc(-c3cc(C(C)(C)C)c(O)c(C(C)(C)C)c3)ns2)cc1,Inactive,,,,

# Now from value to compound, other results behind:
IC50 [1],IC50 [3] [nM],Ratio [4],pIC50 [9],SMILES,also measured
,300,7.7,,Cc1nc(-c2cc(C(C)(C)C)c(O)c(C(C)(C)C)c2)no1,
Inactive,4700,,,CC(C)(C)c1cc(-c2noc(O)n2)cc(C(C)(C)C)c1O,
,3000,0.83,5.60,CC(C)(C)c1cc(-c2noc(N)n2)cc(C(C)(C)C)c1O,inhibition in vivo at 10 mg/kg [10]: 36%; inhibition in vivo at 30 mg/kg [11]: 39%
,11,,,CC(C)(C)c1cc(-c2nsc(NC#N)n2)cc(C(C)(C)C)c1O.C[N+](C)(C)CC[O-],pIC50 [5]: 5.72; Ratio [6]: 173
,87,30,5.59,CC(C)(C)c1cc(-c2nsc(CN)n2)cc(C(C)(C)C)c1O.Cl,
,4400,0.084,6.43,C/N=C(\N)Nc1nc(-c2cc(C(C)(C)C)c(O)c(C(C)(C)C)c2)ns1.Cl,inhibition in vivo at 10 mg/kg [10]: 18%; Activity [13]: 0%; inhibition in vivo at 30 mg/kg [11]: 38.9%; ID40 [14]: 6 mg/kg
,170,7.1,5.92,CSC(=N)Nc1nc(-c2cc(C(C)(C)C)c(O)c(C(C)(C)C)c2)ns1.Cl,inhibition in vivo at 10 mg/kg [10]: 30.7%; Activity [13]: 0%; inhibition in vivo at 30 mg/kg [11]: 41.4%; ID40 [14]: 7.3 mg/kg
Inactive,,,,CC(=N)Nc1nc(-c2cc(C(C)(C)C)c(O)c(C(C)(C)C)c2)ns1.Cl,
Inactive,,,,CN(C)Cc1nc(-c2cc(C(C)(C)C)c(O)c(C(C)(C)C)c2)ns1.Cl,
,1600,0.088,6.85,CC(C)(C)c1cc(-c2nsc(N=C(N)N)n2)cc(C(C)(C)C)c1O.Cl,inhibition in vivo at 10 mg/kg [10]: 46.1%; Activity [13]: 0%; inhibition in vivo at 30 mg/kg [11]: 61.3%; ID40 [14]: 5.1 mg/kg
,2200,0.15,6.48,CC(C)(C)c1cc(-c2nsc(N)n2)cc(C(C)(C)C)c1O,

# Reference: ChEMBL document CHEMBL1125307, “Novel 1,2,4-oxadiazoles and 1,2,4-thiadiazoles as dual 5-lipoxygenase and cyclooxygenase inhibitors” (J Med Chem, 1992)
